Measured values published in ChEMBL document CHEMBL1123123, “Orally absorbable cephalosporin antibiotics. 2. Structure-activity studies of bicyclic glycine derivatives of 7-aminodeacetoxycephalosporanic acid” (1985).
Converted amounts (≈) assume the structure as drawn.

Tests used:
Format in all cases: functional
[1] = system: Haemophilus influenzae; test: The compound was tested for antibacterial activity against resistant Haemophilus influenzae 76.
Procedure, shortened: (§1)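 Agar dilution susceptibility test following a previously published method; value recorded as MIC. Racemic compounds were separated by preparative HPLC and only the R epimers were tested.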

[2] = system: Haemophilus influenzae; test: The compound was tested for antibacterial activity against sensitive Haemophilus influenzae C.L.
[3] = system: Staphylococcus epidermidis; test: The compound was tested for antibacterial activity against Staphylococcus epidermidis EP11.
[4] = system: Staphylococcus aureus; test: Antibacterial activity against methicillin resistant Staphylococcus aureus S13E.; procedure, shortened: as §1
[5] = system: Staphylococcus aureus; test: Antibacterial activity against methicillin resistant Staphylococcus aureus X400.; procedure, shortened: as §1
[6] = system: Streptococcus pyogenes; test: The compound was tested for antibacterial activity against Streptococcus pyogenes C203.
[7] = system: Staphylococcus aureus; test: Antibacterial activity against penicillin G resistant Staphylococcus aureus V41.; procedure, shortened: as §1
[8] = system: Streptococcus; test: The compound was tested for antibacterial activity against Streptococcus group D X66.
[9] = system: Streptococcus pneumoniae; test: The compound was tested for antibacterial activity against Streptococcus pneumoniae Park.
[10] = system: Staphylococcus aureus; test: Antibacterial activity against penicillin G sensitive Staphylococcus aureus X1.1
[11] = system: Staphylococcus aureus; test: Aantibacterial activity against methicillin resistant Staphylococcus aureus S13E.; procedure, shortened: as §1
[12] = system: Mus musculus; test: Dose administered orally in mice infected with Staphylococcus aureus.; details: po
Procedure, shortened: (§2)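 Mice were used in groups of 10 and inoculated with S. aureus, S. pyogenes or S. pneumoniae. Drug was given orally or subcutaneously at 1 and 5 h after inoculation. The ED50 was determined from the dosed groups.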

[13] = system: Mus musculus; test: Dose administered orally in mice infected with Streptococcus pneumoniae; details: po; procedure, shortened: as §2
[14] = system: Mus musculus; test: Dose administered orally in mice infected with Streptococcus pyogenes.; details: po; procedure, shortened: as §2
[15] = system: Mus musculus; test: Dose administered subcutaneously in mice infected with Streptococcus pneumoniae; details: sc; procedure, shortened: as §2
[16] = system: Mus musculus; test: Dose administered subcutaneously in mice infected with Streptococcus pyogenes; details: sc; procedure, shortened: as §2
[17] = system: Mus musculus; test: Dose administered subcutaneously in mice infected with Staphylococcus aureus.; details: sc; procedure, shortened: as §2

| SMILES | MIC [1] | MIC [2] | MIC [3] | MIC [4] | MIC [5] | MIC [6] | MIC [7] | MIC [8] | MIC [9] | MIC [10] | MIC [11] | ED50 [12] | ED50 [13] | ED50 [14] | ED50 [15] | ED50 [16] | ED50 [17] |
| --- | --- | --- | --- | --- | --- | --- | --- | --- | --- | --- | --- | --- | --- | --- | --- | --- | --- |
| CC1=C(C(=O)O)N2C(=O)C(NC(=O)C(N)c3cc4sccc4s3)C2SC1 (stereo not drawn) | 2 µg/mL (≈ 4.88 µM) | 64 µg/mL (≈ 156 µM) | 16 µg/mL (≈ 39.1 µM) | 64 µg/mL (≈ 156 µM) | > 64 µg/mL | 0.25 µg/mL (≈ 0.61 µM) | 32 µg/mL (≈ 78.1 µM) | > 64 µg/mL | 1 µg/mL (≈ 2.44 µM) | 0.5 µg/mL (≈ 1.22 µM) | – | – | – | – | – | – | – |
| CC1=C(C(=O)O)N2C(=O)C(NC(=O)C(N)c3cccc4c(C)csc34)C2SC1 (stereo not drawn) | 1 µg/mL (≈ 2.4 µM) | 8 µg/mL (≈ 19.2 µM) | 8 µg/mL (≈ 19.2 µM) | – | 64 µg/mL (≈ 153 µM) | 1 µg/mL (≈ 2.4 µM) | 16 µg/mL (≈ 38.3 µM) | 64 µg/mL (≈ 153 µM) | 2 µg/mL (≈ 4.79 µM) | 2 µg/mL (≈ 4.79 µM) | 64 µg/mL (≈ 153 µM) | – | – | – | – | – | – |
| CC1=C(C(=O)O)N2C(=O)C(NC(=O)C(N)c3cc4ccsc4s3)C2SC1 (stereo not drawn) | 2 µg/mL (≈ 4.88 µM) | 8 µg/mL (≈ 19.5 µM) | 4 µg/mL (≈ 9.77 µM) | 16 µg/mL (≈ 39.1 µM) | > 64 µg/mL | 0.25 µg/mL (≈ 0.61 µM) | 32 µg/mL (≈ 78.1 µM) | > 64 µg/mL | 0.5 µg/mL (≈ 1.22 µM) | 0.5 µg/mL (≈ 1.22 µM) | – | – | – | – | – | – | – |
| CC1=C(C(=O)O)N2C(=O)C(NC(=O)C(N)c3cccc4sccc34)C2SC1 (stereo not drawn) | 2 µg/mL (≈ 4.96 µM) | 4 µg/mL (≈ 9.91 µM) | 16 µg/mL (≈ 39.7 µM) | 64 µg/mL (≈ 159 µM) | 64 µg/mL (≈ 159 µM) | 0.25 µg/mL (≈ 0.62 µM) | 16 µg/mL (≈ 39.7 µM) | 64 µg/mL (≈ 159 µM) | 1 µg/mL (≈ 2.48 µM) | 2 µg/mL (≈ 4.96 µM) | – | – | – | – | – | – | – |
| CC1=C(C(=O)O)N2C(=O)C(NC(=O)C(N)c3ccc4sccc4c3)C2SC1 (stereo not drawn) | 4 µg/mL (≈ 9.91 µM) | 8 µg/mL (≈ 19.8 µM) | 2 µg/mL (≈ 4.96 µM) | 64 µg/mL (≈ 159 µM) | 64 µg/mL (≈ 159 µM) | 0.125 µg/mL (≈ 0.31 µM) | 4 µg/mL (≈ 9.91 µM) | 64 µg/mL (≈ 159 µM) | 0.5 µg/mL (≈ 1.24 µM) | 0.5 µg/mL (≈ 1.24 µM) | – | – | – | – | – | – | – |
| CC(=O)N1CCc2cc(C(N)C(=O)NC3C(=O)N4C(C(=O)O)=C(C)CSC34)ccc21 (stereo not drawn) | 8 µg/mL (≈ 18.6 µM) | 16 µg/mL (≈ 37.2 µM) | 8 µg/mL (≈ 18.6 µM) | 64 µg/mL (≈ 149 µM) | 64 µg/mL (≈ 149 µM) | 1 µg/mL (≈ 2.32 µM) | 64 µg/mL (≈ 149 µM) | 64 µg/mL (≈ 149 µM) | 1 µg/mL (≈ 2.32 µM) | 2 µg/mL (≈ 4.65 µM) | – | 0.85 mg/kg | 9.3 mg/kg | 2.6 mg/kg | 10.6 mg/kg | 0.79 mg/kg | 2.11 mg/kg |
| CC1=C(C(=O)O)N2C(=O)[C@@H](NC(=O)[C@H](N)c3ccccc3)[C@H]2SC1 [CEPHALEXIN ANHYDROUS] | 8 µg/mL (≈ 23 µM) | 8 µg/mL (≈ 23 µM) | 32 µg/mL (≈ 92.1 µM) | – | – | 0.5 µg/mL (≈ 1.44 µM) | – | – | 2 µg/mL (≈ 5.76 µM) | 4 µg/mL (≈ 11.5 µM) | – | 0.9 mg/kg | 37 mg/kg | 1.77 mg/kg | 30.5 mg/kg | 2.9 mg/kg | 1.66 mg/kg |
